Source: PubChem
This is a sample that favours compounds with a hit; in the whole collection about 5.2% have one here.
NS3 helicase inh – inhibitors of Hepatitis C virus NS3 helicase | NS3 helicase DNA unwinding, Cy5 molecular beacon fluorescence | inhibition, % at 10.9 µM | hit rate 0.56% among 290,000;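 active = inhibition above the mean of all tested compounds plus 3 SD, set per campaign, cut at about 35% in these data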;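 also: 0% = DMSO wells and 100% = thioflavine S control wells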
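Assay system: hepatitis C virus NS3 helicase domain fragment enzyme. Also added: annealed dual-labelled DNA beacon duplex, ATP-started. Timing: 1 h reaction at 25 °C, ATP-initiated. Technique: Cy5 fluorescence at 0 and 60 min, beacon hairpin quenching. Evaluation: % inhibition of unwinding. Replication: one well per compound.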
PfM18AAP inh – blocks P. falciparum M18 aspartyl aminopeptidase. AID 1822. hit rate 1.2% among 290,000. inhibition, % at 7.35 µM. recombinant PfM18AAP, H-Glu-NHMec fluorogenic cleavage;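 active = inhibition above the campaign mean inhibition over all tested compounds plus 3 SD, cut at about 28% in these data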;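 also: 0% = plate median of test compound wells and 100% = 2 mM ZnCl2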
ZTA counter – ZTA (EBV) inhibition in EBNA-1 counter-screen | P03206 | ZTA-DNA binding, fluorescence polarization | inhibition, % at 11 µM | hit rate 0.15% among 320,000 | AID 2234; in the data active = inhibition above about 33%
Target sequence (P03206 whole entry, looked up): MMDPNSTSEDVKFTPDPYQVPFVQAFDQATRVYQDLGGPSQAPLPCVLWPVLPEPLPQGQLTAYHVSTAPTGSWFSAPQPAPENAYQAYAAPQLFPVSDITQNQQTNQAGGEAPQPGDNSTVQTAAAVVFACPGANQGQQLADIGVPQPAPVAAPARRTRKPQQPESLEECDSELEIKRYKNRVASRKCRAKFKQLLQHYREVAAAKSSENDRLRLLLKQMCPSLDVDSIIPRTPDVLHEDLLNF
core dimer inh – HCV core protein dimerization inhibition; AID 1899; TR-FRET GST/Flag-core106 dimerization, 1536-well; hit rate 0.33% among 300,000; inhibition, % at 5 µM;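 active = inhibition above the mean of all tested compounds plus 3 SD, set per screening campaign, cut at about 45% in these data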
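Assay system: GST-tagged and Flag-tagged HCV core protein residues 1-106 / Times: compound-protein-antibody incubation 4 h at 22.5 °C / Signal: time-resolved FRET, ex 340 nm, em 617 and 671 nm / Evaluation: % inhibition based on acceptor/donor emission ratio / Benchmarks: wells lacking GST-core106 and wells with excess unlabelled core106 / Repeats: singlicate, one well per compound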
EBNA-1 inhibitor – blocks EBNA-1 binding to DNA. EBNA-1 DNA binding, fluorescence polarization. inhibition, % at 14.8 µM. hit rate 0.34% among 300,000. AID 1950; in the data active = inhibition above about 28%
ALR inh – human ALR oxidase inhibition via reduced H2O2. hit rate 3.8% among 290,000. P55789. inhibition, % (test concentration not listed). purified ALR, DTT oxidation, H2O2 HRP-luminol luminescence;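 active = mean replicate inhibition above about 79%, with every replicate also reaching it, limit read from the data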
Target sequence (P55789 whole entry, looked up): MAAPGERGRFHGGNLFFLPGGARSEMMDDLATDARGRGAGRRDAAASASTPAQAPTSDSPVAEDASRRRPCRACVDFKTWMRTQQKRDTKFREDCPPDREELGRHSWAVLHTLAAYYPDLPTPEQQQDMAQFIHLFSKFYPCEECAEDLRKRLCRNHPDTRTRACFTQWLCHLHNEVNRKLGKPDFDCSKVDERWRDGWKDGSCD
Numbers without * were called inactive; · = not tested or not shown; ! = repeats disagree.

SMILES	NS3 helicase inh	PfM18AAP inh	ZTA counter	core dimer inh	EBNA-1 inhibitor	ALR inh
COCCNC(=O)CS(=O)Cc1nc(-c2ccccc2C)oc1C (stereo not drawn)	-2	-11	-1	-4	6	98*
N#C/C(=C\c1ccc(O)c(O)c1)C(=O)Nc1ccccc1	·	·	0	-10	2	99*
COCc1ccc(C(=O)N2CCCC(Nc3ccc(C(C)C)cc3)C2)s1 (stereo not drawn)	-5	5	2	11	-6	93*
N#C/C(=N/O)c1nc(-c2ccc(F)cc2)cs1	4	3	5	-6	6	98*
Cc1ccc(S(=O)(=O)N2[C@@H](c3ccc(Cl)cc3)C(C(=O)O)=CC[C@H]2c2ccc(C(C)C)cc2)cc1	·	·	7	16	6	95*
CN(C)c1ccc(NC(=O)CSc2nnc(-c3cccs3)n2Cc2ccco2)cc1	-6	-7	26	-9	10	99*
O=C1N[C@@H](Cc2ccccc2)C(=O)N2[C@@H]3N(S(=O)(=O)c4ccccc4)c4ccccc4[C@]3(Br)C[C@@H]12	·	·	14	23	8	4
Cc1cc(C(=O)N2CCCC(Nc3ccc(C(C)C)cc3)C2)nn1C (stereo not drawn)	-2	6	11	12	2	99*
CC(=O)N1CCN(c2ccc(NCc3ccc4c(c3)OCO4)cc2)CC1	9	13	-2	-4	2	·
O=C(NCc1cccc(C(F)(F)F)c1)c1ccc2c(c1)OCCO2	3	-6	-1	0	-3	-4
O=C(O)c1c(C(=O)O)c(-c2ccc(Cl)c(Cl)c2)n2c1CSC2	7	7	23	7	1	97*
CCn1cnc2cc(NCc3ccncc3)ccc21	-6	-3	-12	-12	-12	82*
COc1ccc(C(=O)/C(C#N)=N/Nc2cccc([N+](=O)[O-])c2)cc1	19	9	·	·	·	·
CN(CC(=O)Nn1cnnc1)S(=O)(=O)c1ccc(Br)cc1	0	30*	8	-3	3	-19
COc1ccc(CC(=O)NCc2ccc3c(c2)OCO3)cc1	-1	-2	-1	0	-4	3
COc1cccc(OC)c1OCCN(C)C	10	31*	12	0	10	·
Cc1ccccc1C(=O)NNS(=O)(=O)c1cccc([N+](=O)[O-])c1	1	2	-23	2	-7	-11
O=C(CC1(CC(=O)N2CCOCC2)CCCC1)Nc1ccc(F)cc1	·	·	·	·	·	-5
N#Cc1c(-c2cccs2)nc(SCC(=O)c2cccs2)[nH]c1=O	26	14	9	25	-6	98*
CCC(C)Nc1ccc(NC(C)CC)cc1 (stereo not drawn)	·	·	16	·	·	99*
Cc1cc(-c2nc3ccccc3[nH]2)ccc1N	16	-1	9	-2	-4	98*
COc1cc(C2Nc3ccccc3C(=O)N2c2ccccc2OC)ccc1O (stereo not drawn)	5	-6	0	1	1	29
CC(=O)N/C(=C\c1ccccc1)C(=O)OCC(=O)Nc1ccc(C)c(S(=O)(=O)N(C)C)c1	·	·	·	·	·	1
CC1CN(C(=O)CCC(=O)N2CCOCC2)c2ccccc2O1 (stereo not drawn)	4	1	-9	-1	3	-1
CC(=O)CSc1nc2ccccc2s1	4	3	-31	1	1	98*
SMILES	NS3 helicase inh	PfM18AAP inh	ZTA counter	core dimer inh	EBNA-1 inhibitor	ALR inh
CC(NC(=O)COc1ccccc1)C(c1ccccc1)N1CCN(C)CC1 (stereo not drawn)	-11	0	8	-7	-7	98*
Oc1ccc(NC(=S)Nc2ccccc2)cc1	5	11	-6	0	-1	99*
O=C1OC[C@H]2CCCN2C(=O)[C@@H](CC(=O)N(CCO)Cc2ccccc2)C/C=C\C[C@@H]1Cc1ccc(F)cc1	·	·	·	·	·	-1
O=C(c1cc(S(=O)(=O)N2CCCCC2)ccc1F)N1CCCCC1	-3	-4	-19	-2	6	83*
Cc1ccc(C(=O)NN2CC(O)=C(c3nc(-c4cccc([N+](=O)[O-])c4)cs3)C2=N)cc1	3	-9	14	54*	11	-8
O=C(CCN1C(=O)c2ccccc2S1(=O)=O)N1CCN(c2ccccc2)CC1	-3	-6	-5	1	5	88*
CSCCC(N=C1NS(=O)(=O)c2ccccc21)C(=O)NCCc1ccccc1 (stereo not drawn)	4	-4	-13	1	6	-1
Cc1ccc(CNC(=O)CS(=O)Cc2nc(-c3ccccc3C)oc2C)cc1 (stereo not drawn)	-2	-7	2	-3	0	26
Cc1cc(CNC(=O)CC2C(=O)NCCN2CC(C)(C)C)nn1C (stereo not drawn)	-6	-8	1	10	5	-22
COc1ccc(CNc2nc3ccccc3n2C)c(O)c1	-2	-3	10	-2	-2	·
CCN(CC(=O)Nc1ccc2c(c1)OCCO2)C(=O)c1ccc(C)c(S(=O)(=O)N2CCOCC2)c1	·	·	1	2	-4	-1
Cc1ccc(-c2nc(COC(=O)C3=NN(c4ccccc4)C(=O)CC3)cs2)cc1	·	·	7	·	·	99*
COc1ccccc1-n1c(SCC(=O)Nc2cccc3ccccc23)nc(O)cc1=O	1	8	9	10	7	98*
COc1ccc(-n2c(CN3CCOCC3)nc3ccc([N+](=O)[O-])cc3c2=O)c(OC)c1	11	12	-6	65*	10	-2
O=C(N/N=C/c1ccc([N+](=O)[O-])o1)c1cc(-c2ccncc2)nc2ccccc12	25	-1	-17	-1	-5	-79
COc1ccccc1CNC(=O)COc1cc2c(c3oc(=O)cc(C)c13)CCC(C)(C)O2	-16	7	1	2	5	-24
Cc1ccccc1NC(=S)N/N=C/c1ccc(O)cc1O	26	26	-3	-6	-24	99*
Cc1cccc(Nc2nc(N3CCOCC3)nc(N3CCOCC3)n2)c1	-20	-1	-3	-2	-16	6
CC(Nc1ccc(Cl)cc1)c1cc(Cl)ccc1O (stereo not drawn)	-3	2	-2	2	-4	99*
Cc1cccc(N2CC(C(=O)Nc3ccc4c(c3)OCCO4)CC2=O)c1C (stereo not drawn)	-3	-6	10	14	5	-4
O=C(/C=C(\O)c1ccc(Cl)cc1)C(=O)NNC(=O)C(O)(c1ccccc1)c1ccccc1	54*	7	-21	15	3	-1
CCN(CC)CCn1c(=S)[nH]c2ccccc2c1=O	-2	3	1	3	5	14
CC1(C)Cc2c(c(=S)nc(-c3ccccc3)n2CCN2CCOCC2)CO1	6	2	4	-1	-4	97*
CC[C@H](C)/C=C(C)/C=C/C(=O)Cc1cc(O)c(C)c(O)c1C=O	·	·	10	67*	11	-3
Cc1csc(SCC(=O)Nc2ccc3c(c2)OCCO3)n1	25	2	-14	0	7	-11
Cn1c(N)c(C(=O)Nc2c(Cl)cccc2Cl)sc1=S	4	5	-10	-2	4	99*
